Assay results as given in ChEMBL document CHEMBL4627400, “Discovery of Dihydropyrrolo[1,2-a]pyrazin-3(4H)-one-Based Second-Generation GluN2C- and GluN2D-Selective Positive Allosteric Modulators (PAMs) of the N-Methyl-d-Aspartate (NMDA) Receptor” (J Med Chem, 2020).
In brackets after ≈: the same amount, converted by molar mass.

What was measured:
[1] = target: Glutamate NMDA receptor; Grin1/Grin2c (Rattus norvegicus) (UniProt P35439+Q00961); assay: Positive allosteric modulation of recombinant rat GluN1a/GluN2C receptor expressed in Xenopus laevis oocytes assessed as increase in glycine/L-glutamate-induced channel current at 30 uM by two-electrode voltage clamp method relative to control; format: cell-based
In short: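 Oocytes expressing rat GluN1/GluN2C or GluN2D, held at −40 mV in HEPES-buffered Ba2+ solution, pH 7.4, 23 °C. Current given as percent of agonist-alone response. Doubling concentration is the concentration giving 2-fold response; reported as […] log. 6–19 oocytes from 2–3 frogs.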

[2] = target: Glutamate NMDA receptor; Grin1/Grin2a (Rattus norvegicus, UniProt P35439+Q00959); assay: Positive allosteric modulation of recombinant rat GluN1a/GluN2A receptor expressed in Xenopus laevis oocytes assessed as increase in glycine/L-glutamate-induced channel current at 10 to 30 uM by two-electrode voltage clamp method relative to control; format: cell-based
In short: (§1)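 TEVC at −40 mV, 23 °C, in 90 NaCl/1 KCl/0.5 BaCl/0.005 EDTA/10 HEPES (mM), pH 7.4. Oocytes expressed rat GluN1/GluN2A or GluN1/GluN2B. […] Some GluN2A oocytes were BAPTA-loaded. 4–17 oocytes from 1–3 frogs.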

[3] = target: Glutamate NMDA receptor; Grin1/Grin2b (Rattus norvegicus, UniProt P35439+Q00960); assay: Positive allosteric modulation of recombinant rat GluN1a/GluN2B receptor expressed in Xenopus laevis oocytes assessed as increase in glycine/L-glutamate-induced channel current at 10 to 30 uM by two-electrode voltage clamp method relative to control; format: cell-based; in short: as §1
[4] = target: Ionotropic glutamate receptor NMDA 1/2D (Rattus norvegicus) (UniProt P35439+Q62645); assay: Positive allosteric modulation of recombinant rat GluN1a/GluN2D receptor expressed in Xenopus laevis oocytes assessed as increase in glycine/L-glutamate-induced channel current at 30 uM by two-electrode voltage clamp method relative to control; format: cell-based
In short: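 Oocytes expressing rat GluN1/GluN2C or GluN2D, held at −40 mV in HEPES-buffered Ba2+ solution, pH 7.4, 23 °C. […] Current given as percent of agonist-alone response. […] Doubling concentration is the concentration giving 2-fold response; reported as […] log. 6–19 oocytes from 2–3 frogs.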

[5] = target: Ionotropic glutamate receptor NMDA 1/2D (Rattus norvegicus, UniProt P35439+Q62645)
[6] = target: Glutamate NMDA receptor; Grin1/Grin2c (Rattus norvegicus, UniProt P35439+Q00961)
[7] = Aqueous solubility of the compound at pH 7.4 after 30 mins by nephelometric analysis; format: physicochemical; conditions: buffer

Sequence of Glutamate NMDA receptor; Grin1/Grin2a (Q00959 whole entry, other chains not shown): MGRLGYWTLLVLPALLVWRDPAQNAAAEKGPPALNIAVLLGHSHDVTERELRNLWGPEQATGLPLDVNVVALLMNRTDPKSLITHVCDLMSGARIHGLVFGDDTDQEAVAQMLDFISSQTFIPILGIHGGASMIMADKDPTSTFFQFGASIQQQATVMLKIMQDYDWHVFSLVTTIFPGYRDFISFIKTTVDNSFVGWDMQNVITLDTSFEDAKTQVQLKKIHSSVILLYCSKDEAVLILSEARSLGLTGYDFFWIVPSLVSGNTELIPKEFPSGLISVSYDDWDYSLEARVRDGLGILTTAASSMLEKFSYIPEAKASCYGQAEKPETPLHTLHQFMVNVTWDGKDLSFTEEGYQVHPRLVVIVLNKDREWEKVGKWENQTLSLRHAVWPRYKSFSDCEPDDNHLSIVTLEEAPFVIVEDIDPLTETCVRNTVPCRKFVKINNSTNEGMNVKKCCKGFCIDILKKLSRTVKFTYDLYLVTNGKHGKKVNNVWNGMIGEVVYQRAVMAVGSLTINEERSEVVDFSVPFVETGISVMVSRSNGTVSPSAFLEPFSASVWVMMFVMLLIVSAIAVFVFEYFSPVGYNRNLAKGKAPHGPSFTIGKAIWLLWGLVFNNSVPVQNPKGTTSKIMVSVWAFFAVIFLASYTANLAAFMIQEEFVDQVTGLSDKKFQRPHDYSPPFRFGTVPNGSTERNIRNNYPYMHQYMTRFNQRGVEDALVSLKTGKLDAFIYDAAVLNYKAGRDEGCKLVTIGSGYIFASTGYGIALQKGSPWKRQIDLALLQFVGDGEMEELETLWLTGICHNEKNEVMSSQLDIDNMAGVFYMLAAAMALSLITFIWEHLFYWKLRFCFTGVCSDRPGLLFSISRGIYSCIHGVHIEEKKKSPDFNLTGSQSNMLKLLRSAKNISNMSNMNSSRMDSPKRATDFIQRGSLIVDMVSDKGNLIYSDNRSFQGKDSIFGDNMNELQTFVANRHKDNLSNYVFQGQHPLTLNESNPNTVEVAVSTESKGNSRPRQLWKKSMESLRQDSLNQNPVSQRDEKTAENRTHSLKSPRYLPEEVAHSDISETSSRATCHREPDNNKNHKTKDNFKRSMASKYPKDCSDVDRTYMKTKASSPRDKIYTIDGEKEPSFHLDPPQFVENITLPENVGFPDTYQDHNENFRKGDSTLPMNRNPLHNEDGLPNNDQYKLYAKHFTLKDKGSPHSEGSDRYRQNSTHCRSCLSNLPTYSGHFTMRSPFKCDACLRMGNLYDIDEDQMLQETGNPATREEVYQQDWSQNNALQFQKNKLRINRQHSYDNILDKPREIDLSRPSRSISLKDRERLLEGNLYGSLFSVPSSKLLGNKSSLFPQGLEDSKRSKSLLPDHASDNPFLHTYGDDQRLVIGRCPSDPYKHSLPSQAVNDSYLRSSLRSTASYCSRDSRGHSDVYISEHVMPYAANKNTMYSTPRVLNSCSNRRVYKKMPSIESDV
Sequence of Glutamate NMDA receptor; Grin1/Grin2b (Q00960 whole entry, other chains not shown): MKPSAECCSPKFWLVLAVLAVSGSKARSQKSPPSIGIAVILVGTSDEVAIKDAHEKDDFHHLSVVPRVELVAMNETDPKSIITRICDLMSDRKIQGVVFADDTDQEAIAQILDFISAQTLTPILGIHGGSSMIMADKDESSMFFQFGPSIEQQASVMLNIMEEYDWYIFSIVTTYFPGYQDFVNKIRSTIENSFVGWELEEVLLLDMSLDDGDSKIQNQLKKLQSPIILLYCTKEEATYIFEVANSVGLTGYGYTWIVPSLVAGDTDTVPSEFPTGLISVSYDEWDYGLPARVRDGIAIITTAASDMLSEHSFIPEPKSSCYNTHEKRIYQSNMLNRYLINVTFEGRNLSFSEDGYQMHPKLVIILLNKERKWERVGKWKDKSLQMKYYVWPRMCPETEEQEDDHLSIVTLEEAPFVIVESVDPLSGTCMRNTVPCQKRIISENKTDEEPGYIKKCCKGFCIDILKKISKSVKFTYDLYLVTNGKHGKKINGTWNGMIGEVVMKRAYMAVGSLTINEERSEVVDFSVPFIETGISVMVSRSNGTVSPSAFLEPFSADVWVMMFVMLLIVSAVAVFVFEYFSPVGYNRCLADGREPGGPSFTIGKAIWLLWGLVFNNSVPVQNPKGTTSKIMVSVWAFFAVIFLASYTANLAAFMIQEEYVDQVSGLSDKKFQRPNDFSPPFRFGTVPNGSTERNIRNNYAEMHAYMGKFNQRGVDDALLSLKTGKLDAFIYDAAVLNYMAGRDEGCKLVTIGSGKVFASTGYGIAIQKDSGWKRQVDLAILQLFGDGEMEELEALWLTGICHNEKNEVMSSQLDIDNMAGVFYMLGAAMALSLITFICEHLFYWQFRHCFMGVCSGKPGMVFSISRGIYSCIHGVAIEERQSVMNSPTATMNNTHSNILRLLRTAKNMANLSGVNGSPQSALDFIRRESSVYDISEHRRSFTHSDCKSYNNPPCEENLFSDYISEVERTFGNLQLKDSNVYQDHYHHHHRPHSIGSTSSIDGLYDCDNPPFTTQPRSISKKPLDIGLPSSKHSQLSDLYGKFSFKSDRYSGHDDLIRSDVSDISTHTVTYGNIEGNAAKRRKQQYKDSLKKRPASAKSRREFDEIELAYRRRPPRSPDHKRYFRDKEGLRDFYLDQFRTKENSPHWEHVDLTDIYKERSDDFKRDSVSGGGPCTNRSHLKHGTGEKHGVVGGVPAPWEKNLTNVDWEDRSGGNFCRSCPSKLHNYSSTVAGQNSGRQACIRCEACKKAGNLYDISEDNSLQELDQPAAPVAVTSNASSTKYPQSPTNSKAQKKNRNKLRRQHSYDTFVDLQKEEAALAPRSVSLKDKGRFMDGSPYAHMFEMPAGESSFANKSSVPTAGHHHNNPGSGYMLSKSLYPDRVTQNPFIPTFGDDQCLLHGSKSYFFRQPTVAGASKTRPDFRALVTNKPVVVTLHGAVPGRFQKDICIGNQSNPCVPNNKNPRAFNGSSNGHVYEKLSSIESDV

Question: What does the source list for `COc1ccc(OCC2c3sc(C)nc3CCN2C(=O)c2cccc(Cl)c2)cc1` (centres undefined)?
Answer: %max [1]: 100%; Activity [2]: Not Active; Activity [3]: Not Active; %max [4]: 100%

Question: With `COc1ccc(OCC2c3ccccc3CCN2C(=O)c2cccc(Cl)c2)cc1` (centres undefined) as the compound, how does the %max [1] read?
Answer: 260%

Question: What about the EC50 [5] of the same compound?
Answer: 7.94 µM

Question: And the Activity [2]?
Answer: Not Active

Question: What about the Activity [3] of the same compound?
Answer: Not Active

Question: What about the %max [4] of the same compound?
Answer: 300%

Question: And the EC50 [6]?
Answer: 6.31 µM

Question: With `COc1ccc(OCC2c3sccc3CCN2C(=O)c2ccc(Cl)s2)cc1` (centres undefined) as the compound, how does the %max [1] read?
Answer: 290%

Question: And the EC50 [5]?
Answer: 5.01 µM

Question: And the Activity [2]?
Answer: Not Active

Question: What about the Activity [3] of the same compound?
Answer: Not Active

Question: And the %max [4]?
Answer: 400%

Question: What about the EC50 [6] of the same compound?
Answer: 5.01 µM

Question: With `COc1ccc(OCC2c3ccc(OC)cc3CC(=O)N2CCCN(C)C)cc1` (centres undefined) as the compound, how does the %max [1] read?
Answer: 110%

Question: What about the Activity [2] of the same compound?
Answer: Not Active

Question: And the Activity [3]?
Answer: Not Active

Question: What about the %max [4] of the same compound?
Answer: 96%

Question: Which EC50 [5] does the source give for `COc1ccc(OCC2c3ccc(OC(C)C)cc3CCN2C(=O)c2cccc(F)c2)cc1` (centres undefined) here?
Answer: 7.94 µM

Question: And the Activity [2]?
Answer: Not Active

Question: And the Activity [3]?
Answer: Not Active

Question: With `COc1ccc(OCC2c3cc(OC)c(OC)cc3CC(=O)N2Cc2cccc(Cl)c2)cc1` (centres undefined) as the compound, how does the %max [1] read?
Answer: 270%

Question: And the EC50 [5]?
Answer: 10 µM

Question: What about the Activity [2] of the same compound?
Answer: Not Active

Question: And the Activity [3]?
Answer: Not Active

Question: And the %max [4]?
Answer: 340%

Question: What about the EC50 [6] of the same compound?
Answer: 5.01 µM

Question: With `COCCOCCN1C(=O)Cc2cc(OC)ccc2C1COc1ccc(OC)cc1` (centres undefined) as the compound, how does the %max [1] read?
Answer: 98%

Question: What about the Activity [2] of the same compound?
Answer: Not Active

Question: What about the Activity [3] of the same compound?
Answer: Not Active

Question: What about the %max [4] of the same compound?
Answer: 100%

Question: For `COc1ccc(OCC2c3ccc(OC)cc3CC(=O)N2Cc2cccc(Cl)c2)cc1` (centres undefined), which %max [1] is on record?
Answer: 270%

Question: What about the EC50 [5] of the same compound?
Answer: 2.51 µM

Question: What about the Activity [2] of the same compound?
Answer: Not Active

Question: What about the Activity [3] of the same compound?
Answer: Not Active

Question: And the %max [4]?
Answer: 330%

Question: What about the EC50 [6] of the same compound?
Answer: 2 µM

Question: Which %max [1] does the source give for `COc1cc2c(cc1OC)C(COC1CCOCC1)N(C(=O)c1cccc(C(F)(F)F)c1)CC2` (centres undefined) here?
Answer: 100%

Question: And the Activity [2]?
Answer: Not Active

Question: And the Activity [3]?
Answer: Not Active

Question: What about the %max [4] of the same compound?
Answer: 95%

Question: With `COc1ccc(OCC2c3ccc(OC(C)C)cc3CCN2C(=O)c2cccc(C(F)(F)F)c2)cc1` (centres undefined) as the compound, how does the EC50 [5] read?
Answer: 2.51 µM

Question: And the Activity [2]?
Answer: Not Active

Question: What about the Activity [3] of the same compound?
Answer: Not Active

Question: And the EC50 [6]?
Answer: 1.58 µM

Question: With `COc1ccc(OCC2c3cc(OC)c(OC)cc3CCN2C(=O)c2cccc(Cl)c2)s1` (centres undefined) as the compound, how does the %max [1] read?
Answer: 100%

Question: What about the Activity [2] of the same compound?
Answer: Not Active

Question: What about the Activity [3] of the same compound?
Answer: Not Active

Question: What about the %max [4] of the same compound?
Answer: 110%

Question: For `COc1ccc(OCC2c3ccc(OC)cc3CC(=O)N2CCCC(F)(F)F)cc1` (centres undefined), which %max [1] is on record?
Answer: 290%

Question: And the EC50 [5]?
Answer: 20 µM

Question: And the Activity [2]?
Answer: Not Active

Question: What about the Activity [3] of the same compound?
Answer: Not Active

Question: What about the %max [4] of the same compound?
Answer: 450%

Question: And the EC50 [6]?
Answer: 7.94 µM

Question: Which results are given for `COc1cc2c(cc1OC)C(COc1cccnc1)N(C(=O)c1cccc(C(F)(F)F)c1)CC2` (centres undefined)?
Answer: %max [1]: 90%; Activity [2]: Not Active; Activity [3]: Not Active; %max [4]: 88%

Question: With `COc1ccc(OC[C@@H]2c3cccn3CCN2C(=O)c2cccc(Cl)c2)cc1` as the compound, how does the %max [1] read?
Answer: 98%

Question: What about the solubility kinetic at 0.5 h [7] of the same compound?
Answer: 36 µM (≈ 14.3 µg/mL)

Question: And the Activity [2]?
Answer: Not Active

Question: What about the Activity [3] of the same compound?
Answer: Not Active

Question: What about the %max [4] of the same compound?
Answer: 99%

Question: Which results are given for `COc1ccc(OCC2c3ccc(OCC(C)C)cc3CCN2C(=O)c2cccc(Cl)c2)cc1` (centres undefined)?
Answer: EC50 [5]: 1.26 µM; Activity [2]: Not Active; Activity [3]: Not Active; EC50 [6]: 1 µM

Question: What does the source list for `COc1cc2c(cc1OC)C(COc1ncccn1)N(C(=O)c1cccc(C(F)(F)F)c1)CC2` (centres undefined)?
Answer: %max [1]: 97%; Activity [2]: Not Active; Activity [3]: Not Active; %max [4]: 95%

Question: With `COc1ccc(OCC2c3ccsc3CCN2C(=O)c2cccc(Cl)c2)cc1` (centres undefined) as the compound, how does the %max [1] read?
Answer: 330%

Question: And the EC50 [5]?
Answer: 5.01 µM

Question: What about the Activity [2] of the same compound?
Answer: Not Active

Question: And the Activity [3]?
Answer: Not Active

Question: And the %max [4]?
Answer: 340%

Question: And the EC50 [6]?
Answer: 3.98 µM

Question: Which results are given for `COc1ccc(OCC2c3cnn(C)c3CCN2C(=O)c2cccc(Cl)c2)cc1` (centres undefined)?
Answer: %max [1]: 210%; Activity [2]: Not Active; Activity [3]: Not Active; %max [4]: 220%

Question: With `COc1ccc(OCC2c3ccc(OC(C)C)cc3CC(=O)N2Cc2cccc(Cl)c2)cc1` (centres undefined) as the compound, how does the %max [1] read?
Answer: 350%

Question: What about the EC50 [5] of the same compound?
Answer: 0.501 µM

Question: What about the Activity [2] of the same compound?
Answer: Not Active

Question: And the Activity [3]?
Answer: Not Active

Question: And the %max [4]?
Answer: 370%

Question: What about the EC50 [6] of the same compound?
Answer: 0.398 µM

Question: With `CCCN1C(=O)Cc2cc(OC)ccc2C1COc1ccc(OC)cc1` (centres undefined) as the compound, how does the %max [1] read?
Answer: 97%

Question: What about the Activity [2] of the same compound?
Answer: Not Active

Question: What about the Activity [3] of the same compound?
Answer: Not Active

Question: What about the %max [4] of the same compound?
Answer: 94%
